Reference: ChEMBL document CHEMBL1123812, “Pyrroloisoquinoline antidepressants. 2. In-depth exploration of structure-activity relationships” (J Med Chem, 1987)
Calls of active or inactive are those of the source.

Assays:
[1] = target: Serotonin 1 (5-HT1) receptor (Rattus norvegicus, UniProt P28564+P30940+P19327+P28565); test: Binding affinity towards serotonin S1 receptor; type: protein assay
Method in brief: (§1)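 Rat brain crude synaptic membranes in 20 mM NaHEPES pH 7.5. Ligands: α1 cortex […] 0.4 nM, nonspecific with (-)-NE 100 μM, 30 min at 25 °C. […] D2 striatum [3H]spiperone 0.05 nM with (+)-butaclamol 1 μM, 45 min at 37 °C. S1 cortex [3H]5-HT 1 nM plus glutathione and MgCl2, with 5-HT 10 μM, 20 min at 37 °C. […] Samples filtered on GF/B and counted.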

[2] = organism: Mus musculus; test: Antagonism of tetrabenazine (TBZ)-induced depression measured in mice by motor activity; type: functional
Method in brief: (§2)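 Nonfasted male Swiss Webster mice, 18–24 g, ten per dose level and in saline controls. Test compound given ip 30 min before tetrabenazine 32 mg/kg ip; dose expressed as free base. Motor activity and ptosis scored. Control response ≤90% corrected by Abbott's formula.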

[3] = organism: Mus musculus; test: Antagonism of tetrabenazine (TBZ)-induced depression in mice measured for ptosis; type: functional; method in brief: as §2
[4] = target: T1, Adrenergic receptor alpha-1 (Rattus norvegicus, UniProt P15823+P23944+P43140); test: Binding affinity towards alpha-1 adrenergic receptor; type: protein assay
T1 sequence (P15823 whole entry): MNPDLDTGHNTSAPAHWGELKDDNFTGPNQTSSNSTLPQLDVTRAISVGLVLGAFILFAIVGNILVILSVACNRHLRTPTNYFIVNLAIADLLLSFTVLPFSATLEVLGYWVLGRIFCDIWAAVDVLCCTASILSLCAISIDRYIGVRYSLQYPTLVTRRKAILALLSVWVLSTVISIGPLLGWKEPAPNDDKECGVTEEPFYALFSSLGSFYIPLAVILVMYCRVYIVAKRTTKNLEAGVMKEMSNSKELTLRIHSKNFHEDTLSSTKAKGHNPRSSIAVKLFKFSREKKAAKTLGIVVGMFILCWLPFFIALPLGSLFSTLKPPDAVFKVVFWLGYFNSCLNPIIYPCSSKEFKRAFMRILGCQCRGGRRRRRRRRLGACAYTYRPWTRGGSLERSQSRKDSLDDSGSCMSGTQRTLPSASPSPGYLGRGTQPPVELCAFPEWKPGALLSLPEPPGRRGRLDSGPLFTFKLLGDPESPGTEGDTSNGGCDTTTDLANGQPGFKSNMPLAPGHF
T1 sequence (P23944 whole entry): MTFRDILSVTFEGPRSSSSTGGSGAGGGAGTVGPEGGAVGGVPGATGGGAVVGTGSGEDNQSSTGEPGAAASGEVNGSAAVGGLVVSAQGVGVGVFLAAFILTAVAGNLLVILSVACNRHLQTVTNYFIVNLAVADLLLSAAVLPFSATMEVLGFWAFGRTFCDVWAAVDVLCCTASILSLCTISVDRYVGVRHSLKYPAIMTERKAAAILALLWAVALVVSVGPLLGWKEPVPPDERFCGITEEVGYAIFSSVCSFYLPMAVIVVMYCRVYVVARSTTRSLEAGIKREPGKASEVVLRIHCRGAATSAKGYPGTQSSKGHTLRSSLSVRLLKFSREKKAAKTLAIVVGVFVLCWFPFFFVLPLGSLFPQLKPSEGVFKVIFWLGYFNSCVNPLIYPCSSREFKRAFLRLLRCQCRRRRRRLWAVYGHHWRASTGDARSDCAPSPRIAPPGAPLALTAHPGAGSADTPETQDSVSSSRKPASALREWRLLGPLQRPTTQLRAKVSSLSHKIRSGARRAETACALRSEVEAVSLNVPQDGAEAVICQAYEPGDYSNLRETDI
T1 sequence (P43140 whole entry): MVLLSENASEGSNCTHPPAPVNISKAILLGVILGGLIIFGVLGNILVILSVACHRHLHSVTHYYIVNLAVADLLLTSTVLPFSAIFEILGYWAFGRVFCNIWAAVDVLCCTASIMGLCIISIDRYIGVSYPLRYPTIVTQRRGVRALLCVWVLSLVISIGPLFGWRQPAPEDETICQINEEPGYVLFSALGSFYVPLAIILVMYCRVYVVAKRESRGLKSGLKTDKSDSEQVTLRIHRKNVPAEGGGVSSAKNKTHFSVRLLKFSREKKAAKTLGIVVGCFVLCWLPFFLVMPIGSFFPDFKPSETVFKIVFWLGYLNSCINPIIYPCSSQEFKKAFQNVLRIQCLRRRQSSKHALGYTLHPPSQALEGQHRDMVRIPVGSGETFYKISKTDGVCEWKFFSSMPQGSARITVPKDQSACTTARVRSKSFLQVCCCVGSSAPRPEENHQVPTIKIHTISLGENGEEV

[5] = target: Serotonin 2 (5-HT2) receptor (Rattus norvegicus, UniProt P30994+P08909+P14842); test: Binding affinity towards 5-hydroxytryptamine 2 receptor; type: protein assay
[6] = target: Sodium-dependent dopamine transporter (Rattus norvegicus, UniProt P23977); test: Inhibition of the uptake of tritiated dopamine (DA) in rat synaptosomes; type: subcellular, Brain
Sodium-dependent dopamine transporter, sequence (P23977 whole entry): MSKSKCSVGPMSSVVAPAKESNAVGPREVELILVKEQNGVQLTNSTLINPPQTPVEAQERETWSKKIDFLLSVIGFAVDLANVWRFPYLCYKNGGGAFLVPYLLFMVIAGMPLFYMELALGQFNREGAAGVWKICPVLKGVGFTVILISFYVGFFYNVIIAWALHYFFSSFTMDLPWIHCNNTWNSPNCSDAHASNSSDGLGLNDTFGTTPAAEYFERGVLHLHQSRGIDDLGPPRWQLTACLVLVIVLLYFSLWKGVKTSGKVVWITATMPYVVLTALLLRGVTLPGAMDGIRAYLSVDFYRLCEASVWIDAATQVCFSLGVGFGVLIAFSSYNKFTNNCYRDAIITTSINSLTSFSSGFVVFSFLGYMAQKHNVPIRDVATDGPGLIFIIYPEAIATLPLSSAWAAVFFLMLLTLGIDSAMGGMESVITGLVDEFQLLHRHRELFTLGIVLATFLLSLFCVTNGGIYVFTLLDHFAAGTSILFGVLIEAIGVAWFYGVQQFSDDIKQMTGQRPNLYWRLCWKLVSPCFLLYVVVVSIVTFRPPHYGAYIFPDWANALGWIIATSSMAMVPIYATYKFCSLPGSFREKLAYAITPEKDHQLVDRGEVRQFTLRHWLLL

[7] = target: D(2) dopamine receptor (Rattus norvegicus, UniProt P61169); test: Binding affinity towards Dopamine receptor D2
D(2) dopamine receptor, sequence (P61169 whole entry): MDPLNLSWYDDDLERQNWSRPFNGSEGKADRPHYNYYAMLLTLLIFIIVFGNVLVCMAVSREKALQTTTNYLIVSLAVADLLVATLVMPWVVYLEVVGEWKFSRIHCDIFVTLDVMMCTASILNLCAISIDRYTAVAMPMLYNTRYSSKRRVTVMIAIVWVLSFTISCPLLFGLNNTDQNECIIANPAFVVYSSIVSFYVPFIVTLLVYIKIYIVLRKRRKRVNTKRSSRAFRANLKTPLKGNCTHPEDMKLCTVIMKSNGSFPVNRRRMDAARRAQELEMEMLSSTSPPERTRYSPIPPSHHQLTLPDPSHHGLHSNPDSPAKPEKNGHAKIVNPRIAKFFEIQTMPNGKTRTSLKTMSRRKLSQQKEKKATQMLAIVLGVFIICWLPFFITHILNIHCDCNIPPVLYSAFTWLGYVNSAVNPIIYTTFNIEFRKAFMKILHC

[8] = tested on: Mus musculus; test: Ability to antagonise intraperitoneal dose; inactive (<10% antagonism) at 30 mg/kg is represented as I-30.; type: functional, organism-based; design: dose 30 mg/kg; method in brief: as §2
[9] = organism: Mus musculus; test: Gross behavioral effects ascertained in mice; C indicates overt convulsant; type: functional, organism-based
Method in brief: (§3)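 Male Swiss Webster mice, 18–24 g, three per dose, given ip doses of 1, 3, 10, 30, 100 and 300 mg/kg. Observed for gross behavior and held for 4 days. Scored as weak (W), stimulant (S), depressant (D) or convulsant (C).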

[10] = target: Sodium-dependent serotonin transporter (Rattus norvegicus) (UniProt P31652); test: Ability to inhibit the uptake of [3H]- serotonin(5-HT) 0.1 uM concentration at rat brain synaptosomes; type: functional, subcellular
Sodium-dependent serotonin transporter (Rattus norvegicus), sequence (P31652 whole entry): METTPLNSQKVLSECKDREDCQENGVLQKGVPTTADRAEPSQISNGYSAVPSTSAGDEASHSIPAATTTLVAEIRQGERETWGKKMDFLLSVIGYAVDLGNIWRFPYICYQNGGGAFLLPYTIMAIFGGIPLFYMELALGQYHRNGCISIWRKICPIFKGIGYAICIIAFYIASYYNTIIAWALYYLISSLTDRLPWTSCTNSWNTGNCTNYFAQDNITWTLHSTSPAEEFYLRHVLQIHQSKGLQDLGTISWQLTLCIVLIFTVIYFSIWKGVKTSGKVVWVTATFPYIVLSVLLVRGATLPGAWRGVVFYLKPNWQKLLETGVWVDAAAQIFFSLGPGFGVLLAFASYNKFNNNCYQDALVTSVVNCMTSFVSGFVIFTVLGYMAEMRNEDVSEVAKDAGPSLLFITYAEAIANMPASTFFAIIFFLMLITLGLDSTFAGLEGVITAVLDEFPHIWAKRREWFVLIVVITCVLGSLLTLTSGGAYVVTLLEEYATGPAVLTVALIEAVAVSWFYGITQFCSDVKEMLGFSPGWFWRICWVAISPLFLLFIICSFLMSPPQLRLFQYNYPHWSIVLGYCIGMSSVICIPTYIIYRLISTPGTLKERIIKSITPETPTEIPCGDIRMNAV
Method in brief: (§4)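 Male Wistar rat brain synaptosomes (P2 fraction): hypothalamus for NE, striatum for DA, cerebral cortex for 5-HT. Buffer is Tris- or HEPES-buffered salt medium with glucose, ascorbate and nialamide, pH 7.4 at 37 °C. Preincubated 10 min at 37 °C with compound. Uptake started with [3H]NE 100–300 nM, [3H]DA 50–300 nM or [3H]5-HT 100–200 nM, incubated 3 min (DA) or 6–10 min (NE, 5-HT). Blanks held on ice. Filtered, counted by scintillation.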

[11] = target: Norepinephrine transporter (Rattus norvegicus) (UniProt Q9WTR4); test: Ability to inhibit the uptake of [3H]norepinephrine (NE) 0.1 uM concentration at rat brain synaptosomes; type: functional, subcellular; method in brief: as §4
Norepinephrine transporter (Rattus norvegicus), sequence (Q9WTR4 as listed by the source): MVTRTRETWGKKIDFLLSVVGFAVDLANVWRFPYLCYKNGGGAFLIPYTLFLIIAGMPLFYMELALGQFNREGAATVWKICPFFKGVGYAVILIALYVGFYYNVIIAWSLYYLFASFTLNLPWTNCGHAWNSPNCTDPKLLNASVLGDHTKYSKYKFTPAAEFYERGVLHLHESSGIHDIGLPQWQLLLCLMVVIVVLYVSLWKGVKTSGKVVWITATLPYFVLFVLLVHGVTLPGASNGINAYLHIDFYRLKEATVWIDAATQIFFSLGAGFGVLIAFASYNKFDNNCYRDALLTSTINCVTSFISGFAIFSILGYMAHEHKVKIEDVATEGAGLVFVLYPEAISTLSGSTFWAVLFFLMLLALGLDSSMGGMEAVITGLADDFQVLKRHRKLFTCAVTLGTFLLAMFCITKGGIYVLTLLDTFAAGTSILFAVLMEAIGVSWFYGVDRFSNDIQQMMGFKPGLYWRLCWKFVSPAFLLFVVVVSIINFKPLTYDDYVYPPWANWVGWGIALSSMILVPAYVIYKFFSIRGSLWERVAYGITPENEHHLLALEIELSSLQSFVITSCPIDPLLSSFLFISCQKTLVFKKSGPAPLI

[12] = tested on: Mus musculus; test: Ability to antagonise intraperitoneal dose; inactive (<10% antagonism) at 30 mgjkg is represented as I-30.; type: functional, organism-based; method in brief: as §2
[13] = organism: Rattus norvegicus; test: Ability to inhibit the uptake of tritiated dopamine (DA) 1 uM concentration; type: functional
Method in brief: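 Rat brain synaptosomal [3H]dopamine uptake: striatal P2 fraction, test compound at 1.00 μM. Preincubated at 37 °C, then 50–300 nM [3H]DA for 3 min. Blanks on ice. Filtration and scintillation counting; percent inhibition of control uptake.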

[14] = organism: Mus musculus; test: Gross behavioral effects ascertained in mice; W indicates weak stimulant or depressant activity of little significance.; type: functional, organism-based; method in brief: as §3
[15] = target: D(2) dopamine receptor (Rattus norvegicus) (UniProt P61169); test: Binding affinity towards dopamine receptor D2 at 1.0 uM concentration; method in brief: as §1
D(2) dopamine receptor (Rattus norvegicus), sequence (P61169 whole entry): as the sequence (P61169 whole entry) above

[16] = target: Serotonin 1 (5-HT1) receptor (Rattus norvegicus) (UniProt P28564+P30940+P19327+P28565); test: Binding affinity towards serotonin S1 receptor at 1.0 uM; type: protein assay; method in brief: as §1
[17] = target: D(1A) dopamine receptor (Rattus norvegicus) (UniProt P18901); test: Binding affinity towards Dopamine receptor D1 at 1.0 uM concentration; method in brief: as §1
D(1A) dopamine receptor (Rattus norvegicus), sequence (P18901 whole entry): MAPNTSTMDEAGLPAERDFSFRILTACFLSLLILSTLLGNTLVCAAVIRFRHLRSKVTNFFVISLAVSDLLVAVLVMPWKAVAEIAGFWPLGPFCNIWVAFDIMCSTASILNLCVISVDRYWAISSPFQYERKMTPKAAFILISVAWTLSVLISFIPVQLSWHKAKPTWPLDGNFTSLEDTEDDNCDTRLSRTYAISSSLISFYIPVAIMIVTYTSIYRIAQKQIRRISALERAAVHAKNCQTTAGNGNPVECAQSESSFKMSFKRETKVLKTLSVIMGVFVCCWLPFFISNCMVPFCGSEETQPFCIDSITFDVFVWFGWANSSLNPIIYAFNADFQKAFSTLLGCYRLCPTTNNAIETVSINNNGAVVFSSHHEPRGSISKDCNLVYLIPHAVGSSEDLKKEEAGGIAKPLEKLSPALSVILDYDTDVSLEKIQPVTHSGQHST

[18] = target: Norepinephrine transporter (Rattus norvegicus, UniProt Q9WTR4); test: Inhibition of uptake of tritiated norepinephrine (NE) in rat synaptosomes; type: subcellular, Brain
Norepinephrine transporter, sequence (Q9WTR4 whole entry): as the sequence (Q9WTR4 as listed by the source) above

[19] = target: Adrenergic receptor alpha-1 (Rattus norvegicus) (UniProt P15823+P23944+P43140); test: Binding affinity towards alpha-1 adrenergic receptor at 1.0 uM concentration; type: protein assay; method in brief: as §1

SMILES	Ki [1]	ED50 ([2]; Mus musculus, read-out: ED50)	ED50 ([3]; Mus musculus, read-out: ED50)	Ki [4]	Ki [5]	Ki [6]	inhibition [10]	inhibition [11]	Inhibition [13]	also measured
CSc1ccc([C@@H]2CN3CCC[C@@H]3c3ccccc32)cc1 (stereo in doubt; 48b)	1.03 µM	> 30 mg/kg	0.3 mg/kg	0.314 µM	0.208 µM					
Br.Clc1ccccc1[C@@H]1CN2CCC[C@@H]2c2ccccc21 (stereo in doubt; 24b)	1.68 µM			0.163 µM		0.0359 µM				ED50 [2]: 1.6 mg/kg; ED50 [3]: 0.44 mg/kg; Ki [7]: 0.415 µM
c1ccc([C@H]2CN3CC[C@@H]4CCCC[C@@]43c3ccccc32)cc1							9%	3%	17%	ED50 [8]: inactive; behavior [9]: Overt convulsant; ED50 [12]: inactive
Br.C[C@@]1(c2ccccc2)CN2CCC[C@H]2c2ccccc21		22.5 mg/kg	16.2 mg/kg				14%	19%	50%	behavior [14]: Weak
Br.Clc1ccccc1[C@@H]1CN2CCC[C@@H]2c2ccccc21 (stereo in doubt; (-)-24b)	2.7 µM			0.62 µM		0.775 µM				
Br.c1ccc([C@H]2Cc3ccccc3[C@@H]3CCCN23)cc1		~30 mg/kg	~3 mg/kg				-9%	11%	36%	behavior [14]: Weak
CSc1ccc([C@@H]2CN3CCC[C@@H]3c3ccccc32)cc1 (stereo in doubt; (-)-48b)	0.775 µM			0.213 µM	0.939 µM					
Br.Clc1ccccc1[C@@H]1CN2CCC[C@@H]2c2ccccc21 (stereo in doubt; (+)-24b)	9.2 µM			0.15 µM		0.0175 µM				
COc1ccc2c(c1)CN(C)CC2c1ccc(Cl)c(Cl)c1 (stereo not given) [DICLOFENSINE]					0.037 µM	0.0109 µM				inhibition [15]: 27%; inhibition [16]: 33%; inhibition [17]: 38%; Ki [18]: 0.0088 µM; inhibition [19]: -6%
